# From PubChem BioAssay
# UBC13 inh – human UBC13 polyubiquitination inhibition; AID 485273; P61088; 0.47% of 330,000 active; UBC13 polyubiquitin chain formation, TR-FRET; inhibition, % at 20 µM; in the data active = inhibition above about 45%, passing the limit was not always enough
# Target sequence (P61088 whole entry, looked up): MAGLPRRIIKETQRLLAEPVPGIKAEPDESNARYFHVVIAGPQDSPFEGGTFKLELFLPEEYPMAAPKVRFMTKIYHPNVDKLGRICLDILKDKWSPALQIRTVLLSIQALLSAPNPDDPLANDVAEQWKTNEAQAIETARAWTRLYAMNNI
# M18AAP inhibitor – blocks P. falciparum M18 aspartyl aminopeptidase. AID 1822. inhibition, % at 7.35 µM. recombinant PfM18AAP, H-Glu-NHMec fluorogenic cleavage. 1.2% of 290,000 active;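 active = inhibition above the campaign mean inhibition over all tested compounds plus 3 SD, cut at about 28% in these data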;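 note: 0% = plate median of test compound wells and 100% = 2 mM ZnCl2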
# Apaf1 inhib – blocks human Apaf-1 apoptosome activity; inhibition, % at 20 µM; 0.71% of 330,000 active; O14727; AID 489030; reconstituted apoptosome caspase-3 activity, DEVD-Rh110 fluorescence; active = inhibition of at least 40% at 20 µM;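 note: plate controls were DMSO wells for no effect and DEVD-CHO caspase inhibitor wells for full effect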
#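 Assay system: Apoptosome proteins | Medium: pH 7.5 Hepes buffer with CHAPS, BSA, DTT | Also added: Cytochrome c and DEVD-Rh110 substrate | Times: 30 min plus 50 min, RT | Detection: Rhodamine 110 fluorescence at Ex 480/Em 540 nm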
# EBNA-1 inhibitor – blocks EBNA-1 binding to DNA; EBNA-1 DNA binding, fluorescence polarization; inhibition, % at 14.8 µM; AID 1950; 0.34% of 300,000 active; in the data active = inhibition above about 28%
# ZTA counter – counter-screen for EBNA-1 inhibitors: inhibitors of Epstein-Barr virus ZTA; ZTA-DNA binding, fluorescence polarization; inhibition, % at 11 µM; 0.15% of 320,000 active; in the data active = inhibition above about 33%
# Target sequence (P03206 whole entry, looked up): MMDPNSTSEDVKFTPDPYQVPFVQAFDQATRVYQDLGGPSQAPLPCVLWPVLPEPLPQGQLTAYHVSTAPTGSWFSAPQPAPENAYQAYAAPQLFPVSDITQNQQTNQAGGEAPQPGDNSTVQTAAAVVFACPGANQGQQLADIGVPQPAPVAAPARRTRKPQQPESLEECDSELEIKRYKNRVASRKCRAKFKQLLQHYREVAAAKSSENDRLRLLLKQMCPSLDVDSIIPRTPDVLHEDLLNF
# PfGluPho inh – PfG6PD (Plasmodium falciparum) enzyme inhibition | PfGluPho enzyme, NADPH resazurin-diaphorase fluorescence | AID 504690 | inhibition, % at 20 µM | 0.78% of 350,000 active;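 active = inhibition reaching at least a set limit at 20 µM in the primary screen, cut at about 59% in these data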;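 note: 0% = DMSO wells with substrate and 100% = DMSO wells lacking glucose-6-phosphate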
# Apaf-1 inh conf2 – confirmation of Apaf-1 inhibitors | shares compounds with Apaf1 inhib | reconstituted apoptosome, caspase-3 DEVD-Rh110 fluorescence | inhibition, % at 20 µM | 25% of 1,800 active | AID 504614;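 active = mean inhibition of at least 40% at 20 µM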;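 note: plate controls were DMSO wells for no effect and DEVD-CHO caspase inhibitor control wells for full effect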
# Rh110 quench – interferes with Rh110 fluorescence, flagging false Apaf-1 inhibitors; Rh110 fluorescence interference, quenched caspase reaction; 1,800 tested, under 10 active; activation (fluorescence interference), % at 20 µM; shares compounds with Apaf1 inhib; AID 504615;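 active = signal rise of 40% or more at 20 µM, treated as a fluorescence artifact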
# Apaf1 inh interf – shows fluorescence interference in the Apaf-1 inhibitor assay format | shares compounds with Apaf1 inhib | IC50, µM | 460 tested, under 10 active | fluorescence interference counterscreen, Apaf-1 assay format | AID 588538; call rule not given here
# * marks the source's active call; other numbers are inactive results; x = no result shown; + = active, no number. Compounds with a hit are over-represented: about 2.9% of the library has one in this group of screens.
SMILES,UBC13 inh,M18AAP inhibitor,Apaf1 inhib,EBNA-1 inhibitor,ZTA counter,PfGluPho inh,Apaf-1 inh conf2,Rh110 quench,others
O=S(=O)(/N=C/N1CCOCC1)c1ccc(Cl)cc1,9.4,-1.7,42.5*,6.6,-5.2,-10.1,10.7,-2.9,
COc1ccc(/C=N/NC(=O)c2nn(-c3ccc(Cl)cc3)c(=O)c3c(N)scc23)cc1,-35.1,2.7,53.8*,-9.1,-10.5,27.0,25.7,3.5,
O=C(C[C@H]1C[C@H](C(=O)N2CCOCC2)[C@@]2(CCC3CCCC3)c3[nH]c4ccc(Cl)cc4c3CCN2C1=O)NCCCn1ccnc1,x,x,58.2*,x,x,9.9,24.3,17.0,
CCC(C(=O)N1CCOCC1)n1nc(C)c2c(C)n(-c3ccccc3)nc2c1=O (stereo unspecified),-0.7,-11.3,-5.0,7.3,7.5,16.4,x,x,
O=C(NC(=S)Nc1ccccc1N1CCN(C(=O)c2ccccc2)CC1)c1cccs1,-4.1,-8.8,19.3,-0.6,1.5,1.8,x,x,
O=C(Nc1ccc(F)cc1)Nc1ccccc1F,-13.0,0.5,-4.4,3.8,-1.7,0.6,x,x,
O=C(Cn1ccc(=O)[nH]c1=O)NCCO,-1.6,2.9,-8.4,-1.1,10.0,-11.4,x,x,
CCCCCc1ccc(OCCC[n+]2ccccc2)c(CCCCC)c1,30.3,-1.9,65.5*,2.6,7.1,18.1,40.1*,13.6,Apaf1 inh interf=>100
CC(C)N(C(=O)[C@H]1C[C@H](CC(=O)NCCCN(C)C)C(=O)N2CCc3c([nH]c4cc(-c5ccco5)ccc34)[C@]12C)C(C)C,x,x,51.7*,x,x,22.6,3.5,1.5,
CN1CCCC1CCNc1ccc2sc3ccccc3c(=O)c2c1 (stereo unspecified),10.0,x,43.9*,-7.1,-2.6,7.9,19.8,6.5,
COc1ccccc1C(=O)NC(CCSC)C(=O)N1CCC(Cc2ccccc2)CC1 (stereo unspecified),11.4,x,44.0*,-6.1,-2.9,1.2,29.0,0.2,
O=C1N(c2ccccc2)CCN1c1ccccc1,-5.5,-12.0,-4.9,-3.5,-3.6,-12.5,x,x,
C=CCn1c(NC(=O)c2ccccc2Cl)c(C#N)c2nc3ccccc3nc21,-28.7,16.9,96.1*,2.5,-0.5,8.9,60.1*,4.7,Apaf1 inh interf=>100
Cc1ccc(NC(=S)Nc2cccc3ccccc23)cc1,0.3,4.9,31.5,-10.6,-21.8,15.4,x,x,
CCN(Cc1ccccc1)C(=O)Cn1c(=O)n(CCC(=O)N2CCCCC2)c(=O)c2sccc21,-6.7,1.9,2.6,7.5,3.1,-1.8,x,x,
CC(=O)Oc1cccc(C2C3=C(CC(C)(C)CC3=O)Nc3ccccc3N2C(C)=O)c1 (stereo unspecified),-11.3,3.5,-2.2,-18.5,-9.3,-14.2,x,x,
O=C(CSc1nn(-c2ccccc2)c(=S)s1)NC1CCS(=O)(=O)C1 (stereo unspecified),-20.0,9.3,3.2,-1.7,-9.4,-1.4,x,x,
COc1ccc(/C=N/NC(=O)c2nn(-c3ccccc3)c(=O)c3c(N)scc23)cc1,-29.6,13.5,60.5*,-5.2,-8.9,36.1,40.2*,1.5,Apaf1 inh interf=>100
CCN(CC)CCCNC(=O)c1cc2c(=O)n(C)c3ccccc3c2n1C,35.9,3.5,-2.3,-2.3,-0.1,-4.5,x,x,
COc1ccc(NS(=O)(=O)c2cccc(C(=O)NNC(=O)c3ccccc3OC)c2)cc1,0.5,x,5.0,2.0,-9.2,-27.4,x,x,
COc1cc(OC)c(OC)cc1/C=C/C(=O)OCC(=O)Nc1c(C)n(C)n(-c2ccccc2)c1=O,x,x,x,x,x,0.4,x,x,
CS(=O)(=O)c1nc(-c2ccc(Br)cc2)cc(-c2ccccc2)c1C#N,10.5,5.5,47.4*,-12.9,14.3,1.7,59.1*,3.5,Apaf1 inh interf=>100
CCCCCn1c(N)c(C#N)c2nc3ccccc3nc21,15.4,0.0,5.8,-6.7,-3.0,11.9,x,x,
COc1ccc(CCC(=O)OCC(=O)N2CCN(S(=O)(=O)c3ccc(C)cc3C)CC2)cc1,12.2,x,8.6,x,-3.5,-6.0,x,x,
CCCCCCC(=O)Nc1nc(C)c(-c2csc(Nc3cc(OC)ccc3OC)n2)s1,-9.1,3.5,49.0*,0.4,4.8,25.9,-9.8,4.5,
SMILES,UBC13 inh,M18AAP inhibitor,Apaf1 inhib,EBNA-1 inhibitor,ZTA counter,PfGluPho inh,Apaf-1 inh conf2,Rh110 quench,others
CC1=C(CC(=O)c2ccccc2)C(=O)c2ccccc2C1=O,-34.9,2.8,44.7*,-4.7,-17.4,-31.9,40.5*,8.4,Apaf1 inh interf=>100
Cc1cc(C)c(S(=O)(=O)/N=C2\C=C(NS(=O)(=O)c3ccccc3)C(=O)c3ccccc32)c(C)c1,-107.1,3.3,63.5*,-2.5,-2.5,1.4,48.4*,-0.7,Apaf1 inh interf=>100
CCOc1ccc(C(=O)Nn2cnnc2)cc1,0.3,21.7,-21.4,12.0,7.9,11.2,x,x,
NC(=S)NN=Cc1nccc2c(C(F)(F)C(F)(F)C(F)(F)F)cccc12,x,x,x,x,x,-16.7,x,x,
Cc1cccc(C)c1NC(=O)CN1CCN(CCCC(c2ccc(F)cc2)c2ccc(F)cc2)CC1,35.2,x,51.3*,14.0,-2.8,16.7,19.3,11.0,
CC(=O)NC1(C(=O)O)CCCC1,-6.9,3.2,-14.5,-8.1,4.8,-17.6,x,x,
Cc1cc(C)cc(NC2=C(N)C(=O)c3ccccc3C2=O)c1,-54.2,10.1,73.7*,10.7,0.9,5.7,21.0,-0.5,
CCc1cc2c(SCC(=O)N3CC(=O)Nc4ccccc43)ncnc2s1,-15.5,5.4,55.1*,3.1,-3.5,21.8,20.2,7.2,
C=CCC[C@@H](Cc1ccc(F)cc1)C(=O)OC[C@@H]1CCCN1C(=O)[C@H](CC=C)CC(=O)N[C@H](CO)Cc1ccccc1,13.4,x,43.1*,x,x,13.0,28.2,14.3,
Cc1c(C(=O)OCC(=O)NC(=O)NC2CCCCC2)cccc1[N+](=O)[O-],10.8,x,14.6,x,x,22.9,x,x,
O=C(NNc1cc(N2CCOCC2)nc(N2CCOCC2)n1)c1ccc([N+](=O)[O-])cc1,-72.7,13.4,96.5*,x,x,-28.8,60.5*,18.5,Apaf1 inh interf=>100
CN(c1ccc(OCC(=O)OCC(=O)c2c(N)n(C)c(=O)n(C)c2=O)cc1)S(=O)(=O)c1ccc2ccccc2c1,-5.5,-5.5,-7.5,16.5,7.7,-17.6,x,x,
COc1ccc2c(c1)Cc1sc(NC(=O)c3cccs3)nc1-2,-18.0,4.4,86.8*,4.7,-5.1,12.6,43.6*,2.4,Apaf1 inh interf=>100
CSc1ccc(NC(=O)NCCCN2CCC(Cc3ccccc3)CC2)cc1,28.1,3.3,16.8,-3.3,-0.8,-4.2,x,x,
O=C(OCC(=O)N1CCN(S(=O)(=O)c2ccccc2)CC1)c1ccc([N+](=O)[O-])o1,8.3,-2.0,79.9*,-2.6,-4.4,20.0,18.2,9.8,
N/C(Cc1ccccc1)=N\OC(=O)c1cccc2ccccc12,-0.2,-2.2,4.7,-6.2,4.0,2.0,x,x,
Cc1ccc(S(=O)(=O)N2CCN(c3nc(CN4CCCC4)nc4sc(C)c(C)c34)CC2)cc1,18.2,x,47.8*,x,-3.5,14.5,29.1,14.5,
